ChEMBL document CHEMBL1126711, “The synthesis of novel GABA uptake inhibitors. 1. Elucidation of the structure-activity studies leading to the choice of (R)-1-[4,4-bis(3-methyl-2-thienyl)-3-butenyl]-3-piperidinecarboxylic acid (tiagabine) as an anticonvulsant drug candidate” (J Med Chem, 1993)

Tests used:
Mus musculus [1] = species on record: Mus musculus; assay: Anticonvulsant effect of DMCM-induced seizures in mice expressed as effective dose
Mus musculus [2] = assay: In vivo anticonvulsant effect of DMCM-induced clonic seizures in mice at 15 mg/kg intraperitoneal dose expressed as effective dose; type: functional; conditions: ip
Outline: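 Mice; test compound given ip. Clonic seizures induced with DMCM at 15 mg/kg ip. Inhibition of clonic seizures scored by observation, and ED50 expressed in mg/kg.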

[3] = In vitro inhibition of [3H]GABA uptake in rat synaptosomes; type: functional, subcellular, Brain
Outline: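 Rat forebrain homogenized in ice-cold 0.32 M sucrose, spun 10 min at 600g at 4 °C, and the pellet resuspended in pH 7.4 Na/K/Ca/Mg phosphate-glucose buffer. Synaptosomes (0.1 mg protein) preincubated with test substance 8 min at 30 °C. [3H]GABA (final 0.9 nM) plus unlabeled GABA (final 0.9 nM) then added for a further 8 min, followed by filtration. Uptake in the presence of 500 μM nipecotic acid subtracted. IC50 is the mean of 3–7 determinations ± SE.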

[4] = Lipophilicity measured as partition between octanol and pH 7.4 buffer; type: physicochemical; conditions: octanol/pH 7.4 buffer

| Structure (SMILES) | ED50 (Mus musculus [2]) | IC50 [3] | further results |
| --- | --- | --- | --- |
| CN1C(=O)CN=C(c2ccccc2)c2cc(Cl)ccc21 [DIAZEPAM] |  |  | ED50 (Mus musculus [1]): 2.5 mg/kg |
| Cc1ccsc1/C(=C\CCN1CCC[C@H](C(=O)O)C1)c1cccs1.Cl | 2.5 mg/kg | 60 nM |  |
| O=C(O)C1CCCN(CCC=C(c2cccs2)c2cccs2)C1 (configuration not stated) |  | 256 nM |  |
| Cc1ccccc1/C(=C/CCN1CCC=C(C(=O)O)C1)c1sccc1C.Cl | 1.9 mg/kg | 130 nM |  |
| O=C(O)[C@H]1CCCN(CCC=C2c3ccccc3-c3ccccc32)C1 |  | 1920 nM |  |
| Cc1ccc(/C(=C/CCN2CCC[C@H](C(=O)O)C2)c2sccc2C)c(C)c1 |  | 264 nM |  |
| Cc1ccsc1C(=CCCN1CCC=C(C(=O)O)C1)c1sccc1C.Cl | 1.8 mg/kg | 138 nM |  |
| Cc1ccccc1C(=CCCN1CCC[C@H](C(=O)O)C1)c1ccccc1C.Cl | 1.3 mg/kg |  |  |
| O=C(O)C1=CCCN(CC/C=C(/c2ccccc2)c2cccs2)C1 |  | 265 nM |  |
| Cc1ccsc1/C(=C\CCN1CCC=C(C(=O)O)C1)c1cccs1.Cl | 2.1 mg/kg | 112 nM |  |
| Cc1ccsc1C(=CCCN1CCCC(C(=O)O)C1)c1sccc1C.Cl (configuration not stated) | 2.6 mg/kg | 87 nM |  |
| Cc1ccsc1/C(=C\CCN1CCC=C(C(=O)O)C1)c1ccc(Cl)cc1Cl |  | 320 nM |  |
| Cc1ccsc1C(=CCCN1CCC[C@@H](C(=O)O)C1)c1sccc1C.Cl [TIAGABINE HYDROCHLORIDE] | 1.2 mg/kg | 67 nM | logD [4]: 1.59 |
| Cc1ccsc1/C(=C\CCN1CCC[C@@H](C(=O)O)C1)c1cccs1 |  | 690 nM |  |
| Cc1cc(Cl)ccc1/C(=C/CCN1CCC=C(C(=O)O)C1)c1sccc1C |  | 300 nM |  |
| Cl.O=C(O)C1CCCN(CCC=C(c2ccccc2)c2ccccc2)C1 (configuration not stated) | 3.1 mg/kg | 330 nM |  |
| Cc1ccsc1/C(=C\CCN1CCC=C(C(=O)O)C1)c1ccc(Cl)cc1 |  | 848 nM |  |
| Cc1ccsc1/C(=C\CCN1CCC=C(C(=O)O)C1)c1cc(Cl)cc(Cl)c1 |  | 1860 nM |  |
| Cc1ccccc1/C(=C/CCN1CCC[C@H](C(=O)O)C1)c1sccc1C.Cl | 1.2 mg/kg |  |  |
| Cc1ccsc1/C(=C\CCN1CCCC(C(=O)O)C1)c1ccccc1 (configuration not stated) |  | 290 nM |  |
| Cc1ccsc1C(=CCCN1CCC[C@H](C(=O)O)C1)c1sccc1C |  | 218 nM |  |
| Cl.O=C(O)C1=CCCN(CCC=C(c2ccccc2)c2ccccc2)C1 | 3.6 mg/kg | 341 nM |  |
| COc1ccc(C(OCCN2CCCC(C(=O)O)C2)c2ccc(OC)cc2)cc1 (configuration not stated) |  | > 3000 nM |  |
| Cl.Cn1cccc1/C(=C\CCN1CCC=C(C(=O)O)C1)c1ccccc1 | 1.8 mg/kg | 130 nM |  |
| Cc1ccsc1/C(=C\CCN1CCC[C@H](C(=O)O)C1)c1c(C)cccc1C |  | 247 nM |  |
| O=C(O)C1CCCN(CCOC(c2ccccc2)c2ccccc2)C1 (configuration not stated) |  | 1370 nM |  |
| Cc1ccccc1C(OCCN1CCCC(C(=O)O)C1)c1ccccc1C (configuration not stated) |  | 388 nM |  |
